Measured values as given in ChEMBL document CHEMBL1649231, “In vitro activities of panduratin A against clinical Staphylococcus strains” (2009).
In brackets after ≈: the same amount, converted by molar mass.

Key:
Type in all cases: functional
[1] = system: Staphylococcus aureus; assay: Antimicrobial activity against methicillin-resistant Staphylococcus aureus assessed as resistant isolates after 24 hrs by broth microdilution method
[2] = system: Staphylococcus epidermidis; assay: Bactericidal activity against methicillin-susceptible coagulase-negative Staphylococcus epidermidis after 24 hrs by plate counting method
In short: (§1)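 Clinical staphylococcal isolates from patient body fluids, blood, genital secretions, pus or sputum; species by conventional methods or Vitek. Twofold dilutions in Mueller-Hinton broth, inoculum 5 × 10^5 CFU/ml, 37°C aerobic 24 h (CLSI M7-A6 microdilution). About 100 μl from each well without visible growth spread on MHA; 37°C 24 h. MBC = lowest concentration giving no growth on agar.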

[3] = system: Mammaliicoccus sciuri; assay: Antimicrobial activity against methicillin-susceptible coagulase-negative Staphylococcus sciuri assessed as resistant isolates after 24 hrs by broth microdilution method
[4] = system: Staphylococcus simulans; assay: Bactericidal activity against methicillin-resistant coagulase-negative Staphylococcus simulans after 24 hrs by plate counting method; in short: as §1
[5] = system: Staphylococcus simulans; assay: Antimicrobial activity against methicillin-susceptible coagulase-negative Staphylococcus simulans assessed as susceptible isolates after 24 hrs by broth microdilution method
In short: (§2)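 Clinical isolates from blood, body fluids, pus, sputum or genital secretions, identified conventionally or by Vitek, were tested alongside ATCC 29213 and ATCC 12228 controls. CLSI M7-A6 broth microdilution in Mueller-Hinton broth used twofold dilutions from a 10% DMSO solution and 5 × 10^5 CFU/ml inoculum. Drug-free and uninoculated wells served as controls; incubation was aerobic at 37°C for 24 h. MIC was the lowest concentration with no visible growth.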

[6] = system: Staphylococcus haemolyticus; assay: Antimicrobial activity against methicillin-resistant coagulase-negative Staphylococcus haemolyticus after 24 hrs by broth microdilution method
In short: (§3)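 Clinical isolates came from blood, body fluids, genital secretions, pus or sputum, identified conventionally or by Vitek. MICs were run by CLSI M7-A6 broth microdilution in Mueller-Hinton broth with 5 × 10^5 CFU/ml inoculum. Agents were twofold serially diluted, starting from 10% DMSO. Drug-free and uninoculated controls were included. Plates were incubated aerobically at 37°C for 24 h; MIC is the lowest concentration giving no visible growth.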

[7] = system: Staphylococcus hominis; assay: Bactericidal activity against methicillin-susceptible coagulase-negative Staphylococcus hominis after 24 hrs by plate counting method; in short: as §1
[8] = system: Staphylococcus simulans; assay: Antimicrobial activity against methicillin-susceptible coagulase-negative Staphylococcus simulans after 24 hrs by broth microdilution method; in short: as §3
[9] = system: Staphylococcus epidermidis; assay: Antimicrobial activity against methicillin-susceptible coagulase-negative Staphylococcus epidermidis assessed as resistant isolates after 24 hrs by broth microdilution method
[10] = system: Staphylococcus aureus; assay: Bactericidal activity against methicillin-susceptible Staphylococcus aureus after 24 hrs by plate counting method; in short: as §1
[11] = system: Staphylococcus simulans; assay: Antimicrobial activity against methicillin-resistant coagulase-negative Staphylococcus simulans assessed as resistant isolates after 24 hrs by broth microdilution method
[12] = system: Staphylococcus simulans; assay: Bactericidal activity against methicillin-susceptible coagulase-negative Staphylococcus simulans after 24 hrs by plate counting method; in short: as §1
[13] = system: Staphylococcus aureus; assay: Antimicrobial activity against methicillin-susceptible Staphylococcus aureus assessed as susceptible isolates after 24 hrs by broth microdilution method
[14] = system: Staphylococcus hominis; assay: Antimicrobial activity against methicillin-susceptible coagulase-negative Staphylococcus hominis after 24 hrs by broth microdilution method; in short: as §3
[15] = system: Staphylococcus hominis; assay: Bactericidal activity against methicillin-resistant coagulase-negative Staphylococcus hominis after 24 hrs by plate counting method
[16] = system: Mammaliicoccus sciuri; assay: Antimicrobial activity against methicillin-susceptible coagulase-negative Staphylococcus sciuri after 24 hrs by broth microdilution method; in short: as §3
[17] = system: Staphylococcus haemolyticus; assay: Antimicrobial activity against methicillin-susceptible coagulase-negative Staphylococcus haemolyticus after 24 hrs by broth microdilution method; in short: as §3
[18] = system: Mammaliicoccus sciuri; assay: Antimicrobial activity against methicillin-resistant coagulase-negative Staphylococcus sciuri after 24 hrs by broth microdilution method; in short: as §3
[19] = system: Staphylococcus epidermidis; assay: Antimicrobial activity against methicillin-susceptible coagulase-negative Staphylococcus epidermidis assessed as susceptible isolates after 24 hrs by broth microdilution method
[20] = system: Staphylococcus haemolyticus; assay: Antimicrobial activity against methicillin-resistant coagulase-negative Staphylococcus haemolyticus assessed as resistant isolates after 24 hrs by broth microdilution method
[21] = system: Staphylococcus hominis; assay: Antimicrobial activity against methicillin-resistant coagulase-negative Staphylococcus hominis after 24 hrs by broth microdilution method; in short: as §3
[22] = system: Staphylococcus hominis; assay: Antimicrobial activity against methicillin-susceptible coagulase-negative Staphylococcus hominis assessed as resistant isolates after 24 hrs by broth microdilution method
[23] = system: Mammaliicoccus sciuri; assay: Bactericidal activity against methicillin-resistant coagulase-negative Staphylococcus sciuri after 24 hrs by plate counting method; in short: as §1
[24] = system: Staphylococcus haemolyticus; assay: Bactericidal activity against methicillin-susceptible coagulase-negative Staphylococcus haemolyticus after 24 hrs by plate counting method; in short: as §1
[25] = system: Staphylococcus epidermidis; assay: Bactericidal activity against methicillin-resistant coagulase-negative Staphylococcus epidermidis after 24 hrs by plate counting method
[26] = system: Staphylococcus haemolyticus; assay: Antimicrobial activity against methicillin-susceptible coagulase-negative Staphylococcus haemolyticus assessed as resistant isolates after 24 hrs by broth microdilution method
[27] = system: Staphylococcus simulans; assay: Antimicrobial activity against methicillin-resistant coagulase-negative Staphylococcus simulans after 24 hrs by broth microdilution method; in short: as §3
[28] = system: Staphylococcus simulans; assay: Antimicrobial activity against methicillin-susceptible coagulase-negative Staphylococcus simulans assessed as resistant isolates after 24 hrs by broth microdilution method
[29] = system: Staphylococcus aureus; assay: Antimicrobial activity against methicillin-resistant Staphylococcus aureus after 24 hrs by broth microdilution method; in short: as §3
[30] = system: Staphylococcus aureus; assay: Bactericidal activity against methicillin-resistant Staphylococcus aureus after 24 hrs by plate counting method
[31] = system: Staphylococcus aureus; assay: Antimicrobial activity against methicillin-susceptible Staphylococcus aureus assessed as resistant isolates after 24 hrs by broth microdilution method
[32] = system: Staphylococcus epidermidis; assay: Antimicrobial activity against methicillin-resistant coagulase-negative Staphylococcus epidermidis after 24 hrs by broth microdilution method; in short: as §3
[33] = system: Staphylococcus epidermidis; assay: Antimicrobial activity against methicillin-resistant coagulase-negative Staphylococcus epidermidis assessed as resistant isolates after 24 hrs by broth microdilution method
[34] = system: Mammaliicoccus sciuri; assay: Bactericidal activity against methicillin-susceptible coagulase-negative Staphylococcus sciuri after 24 hrs by plate counting method; in short: as §1
[35] = system: Staphylococcus haemolyticus; assay: Antimicrobial activity against methicillin-susceptible coagulase-negative Staphylococcus haemolyticus assessed as susceptible isolates after 24 hrs by broth microdilution method
[36] = system: Staphylococcus hominis; assay: Antimicrobial activity against methicillin-resistant coagulase-negative Staphylococcus hominis assessed as resistant isolates after 24 hrs by broth microdilution method
[37] = system: Staphylococcus haemolyticus; assay: Bactericidal activity against methicillin-resistant coagulase-negative Staphylococcus haemolyticus after 24 hrs by plate counting method
[38] = system: Mammaliicoccus sciuri; assay: Antimicrobial activity against methicillin-resistant coagulase-negative Staphylococcus sciuri assessed as resistant isolates after 24 hrs by broth microdilution method
[39] = system: Staphylococcus aureus; assay: Antimicrobial activity against methicillin-susceptible Staphylococcus aureus after 24 hrs by broth microdilution method; in short: as §3
[40] = system: Staphylococcus hominis; assay: Antimicrobial activity against methicillin-susceptible coagulase-negative Staphylococcus hominis assessed as susceptible isolates after 24 hrs by broth microdilution method
[41] = system: Staphylococcus epidermidis; assay: Antimicrobial activity against methicillin-susceptible coagulase-negative Staphylococcus epidermidis after 24 hrs by broth microdilution method; in short: as §3
[42] = system: Mammaliicoccus sciuri; assay: Antimicrobial activity against methicillin-susceptible coagulase-negative Staphylococcus sciuri assessed as susceptible isolates after 24 hrs by broth microdilution method; in short: as §2
[43] = Staphylococcus epidermidis, 24 h
[44] = Staphylococcus haemolyticus, 24 h

CC1(C)S[C@@H]2[C@H](NC(=O)[C@H](N)c3ccccc3)C(=O)N2[C@H]1C(=O)O [AMPICILLIN]
Activity [1]: 100% | MBC50 [2]: 4 µg/mL (≈ 11.4 µM) | MBC90 [2]: 128 µg/mL (≈ 366 µM) | MBC [2, 43]: 1 µg/mL (≈ 2.86 µM) | Activity [3]: 100% | MBC50 [4]: 32 µg/mL (≈ 91.6 µM) | MBC90 [4]: 256 µg/mL (≈ 733 µM) | MBC ([4]; Staphylococcus simulans, 24 h): > 2 µg/mL | Activity [5]: 0% | MIC50 [6]: 16 µg/mL (≈ 45.8 µM) | MIC90 [6]: 64 µg/mL (≈ 183 µM) | MBC50 [7]: 4 µg/mL (≈ 11.4 µM) | MBC90 [7]: 128 µg/mL (≈ 366 µM) | MBC ([7]; Staphylococcus hominis, 24 h): 1 µg/mL (≈ 2.86 µM) | MIC50 [8]: 2 µg/mL (≈ 5.72 µM) | MIC90 [8]: 16 µg/mL (≈ 45.8 µM) | Activity [9]: 100% | MBC50 [10]: 64 µg/mL (≈ 183 µM) | MBC90 [10]: 128 µg/mL (≈ 366 µM) | MBC ([10]; Staphylococcus aureus, 24 h): 1 µg/mL (≈ 2.86 µM) | Activity [11]: 100% | MBC50 [12]: 4 µg/mL (≈ 11.4 µM) | MBC90 [12]: 128 µg/mL (≈ 366 µM) | Activity [13]: 0% | MIC50 [14]: 2 µg/mL (≈ 5.72 µM) | MIC90 [14]: 16 µg/mL (≈ 45.8 µM) | MBC50 [15]: 32 µg/mL (≈ 91.6 µM) | MBC90 [15]: 256 µg/mL (≈ 733 µM) | MBC ([15]; Staphylococcus hominis, 24 h): > 2 µg/mL | MIC50 [16]: 2 µg/mL (≈ 5.72 µM) | MIC90 [16]: 16 µg/mL (≈ 45.8 µM) | MIC50 [17]: 2 µg/mL (≈ 5.72 µM) | MIC90 [17]: 16 µg/mL (≈ 45.8 µM) | MIC50 [18]: 16 µg/mL (≈ 45.8 µM) | MIC90 [18]: 64 µg/mL (≈ 183 µM) | Activity [19]: 0% | Activity [20]: 100% | MIC50 [21]: 16 µg/mL (≈ 45.8 µM) | MIC90 [21]: 64 µg/mL (≈ 183 µM) | Activity [22]: 100% | MBC50 [23]: 32 µg/mL (≈ 91.6 µM) | MBC90 [23]: 256 µg/mL (≈ 733 µM) | MBC ([23]; Mammaliicoccus sciuri, 24 h): > 2 µg/mL | MBC50 [24]: 4 µg/mL (≈ 11.4 µM) | MBC90 [24]: 128 µg/mL (≈ 366 µM) | MBC [24, 44]: 1 µg/mL (≈ 2.86 µM) | MBC50 [25]: 32 µg/mL (≈ 91.6 µM) | MBC90 [25]: 256 µg/mL (≈ 733 µM) | MBC [25, 43]: > 2 µg/mL | Activity [26]: 100% | MIC50 [27]: 16 µg/mL (≈ 45.8 µM) | MIC90 [27]: 64 µg/mL (≈ 183 µM) | Activity [28]: 100% | MIC50 [29]: 16 µg/mL (≈ 45.8 µM) | MIC90 [29]: 64 µg/mL (≈ 183 µM) | MBC90 [30]: 256 µg/mL (≈ 733 µM) | MBC ([30]; Staphylococcus aureus, 24 h): 32 µg/mL (≈ 91.6 µM) | Activity [31]: 100% | MIC50 [32]: 16 µg/mL (≈ 45.8 µM) | MIC90 [32]: 64 µg/mL (≈ 183 µM) | Activity [33]: 100% | MBC50 [34]: 4 µg/mL (≈ 11.4 µM) | MBC90 [34]: 128 µg/mL (≈ 366 µM) | MBC ([34]; Mammaliicoccus sciuri, 24 h): 1 µg/mL (≈ 2.86 µM) | Activity [35]: 0% | Activity [36]: 100% | MBC50 [37]: 32 µg/mL (≈ 91.6 µM) | MBC90 [37]: 256 µg/mL (≈ 733 µM) | MBC [37, 44]: > 2 µg/mL | Activity [38]: 100% | MIC50 [39]: 32 µg/mL (≈ 91.6 µM) | MIC90 [39]: 32 µg/mL (≈ 91.6 µM) | Activity [40]: 0% | MIC50 [41]: 2 µg/mL (≈ 5.72 µM) | MIC90 [41]: 16 µg/mL (≈ 45.8 µM) | Activity [42]: 0%
